Source: article PMC7918756 (The Journal of Experimental Medicine, 2021)
pIC50: −log10 of the molar value.

Assays:
[1] = test system: HASMCs (human primary bronchial smooth muscle cells); assay: impedance-based HASMC contraction assay; assay type: cell-based
[2] = test system: HASMCs; assay: calcium imaging, AITC-induced calcium flux in primary cells; assay type: cell-based, human; details: HASMCs treated with TRPA1 agonist AITC
In short: (§1)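 Cells were imaged 15–24 h after plating, with fluorescence sampled at 0.5 Hz. TRPA1 activity was evoked by perfusing saline containing 50 µM AITC.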

[3] = test system: guinea pigs; assay: OVA challenge model of asthma in guinea pigs; assay type: in vivo, guinea pig; details: single oral administration of 70 mg/kg
In short: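 Hartley guinea pigs were immunised i.p. on days 0 and 7 with 100 mg OVA plus 80 mg alum in PBS. On day 28 they were challenged with nebulised 0.1% OVA in PBS for 30 min. Vehicle or test compound was given by gavage 3 h before challenge. Animals were euthanised 24 h later, with aortic blood taken for PK.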

[4] = molecular target: guinea pig TRPA1 (Cavia porcellus, UniProt H0VJD1); assay: CHO cell line FLIPR Ca2+ assay, CA-evoked; assay type: cell-based
[5] = test system: rats; assay: AITC-induced vascular leakage; assay type: in vivo, rat; details: rats, 1, 3 and 10 mg/kg, 3 h before topical AITC
In short: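 Rats dosed 3 h beforehand were given 2% Evans blue i.v. (saline, 2.5 ml/kg) under isoflurane. Then 25 µl 20% AITC went on one ear and mineral oil on the other. Ear thickness was measured. At 20 min after AITC, dye was extracted in formamide (24 h, 65°C) and read at 620 nm.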

[6] = test system: guinea pigs; assay: AITC-induced dermal blood flow; assay type: in vivo, guinea pig; details: oral 5, 15 or 45 mg/kg, 3.5 h before AITC skin challenge
In short: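 Female Hartley guinea pigs, 5 wk old, were dosed orally with 0, 5, 15 or 45 mg/kg test compound in 85% MCT/15% DMSO, 3.5 h before topical AITC. Dermal blood flow was imaged by laser speckle contrast imaging. Traces were normalised to fold-change against the mean pre-AITC baseline.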

[7] = test system: HLFs; assay: calcium imaging, AITC-induced calcium flux in primary cells; assay type: cell-based, human; details: HLFs treated with TRPA1 agonist AITC
In short: as §1

[8] = molecular target: cynomolgus (cyno) monkey TRPA1 (Macaca fascicularis, UniProt A0A2K5VSJ1); assay: CHO cell line FLIPR Ca2+ assay, CA-evoked; assay type: cell-based
[9] = test system: rats; assay: OVA challenge model of asthma in rats; assay type: in vivo, rat; details: oral
In short: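 Sensitised Brown Norway rats were challenged from day 28 with aerosolised 2% OVA in PBS, 30 min daily for 4 consecutive days. Vehicle or test compound was gavaged 3 h before each challenge; dexamethasone 5 mg/kg orally was the positive control. BALF was collected 24 h after the final treatment, eight rats per group.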

[10] = test system: rats; assay: AITC-induced dermal blood flow; assay type: in vivo, rat; details: oral 3 or 10 mg/kg, 3 h before AITC skin challenge
In short: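 Rats dosed orally 3 h before imaging with 0, 3.0 or 10.0 mg/kg test compound in 85% MCT / 15% DMSO. Topical AITC skin challenge. Dermal blood flow recorded by laser speckle contrast imaging. Traces normalised to fold-change by subtracting and dividing by the mean baseline DBF before AITC. DBF rise-time and maximal level assessed.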

[11] = test system: cross-species hepatocytes; assay: hepatocyte metabolic stability, cross-species summary; assay type: in vitro ADME
In short: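 Test compound at 1 µM was incubated with pooled cryopreserved hepatocytes from female CD-1 mouse, male Sprague-Dawley rat, male beagle dog, male cynomolgus monkey and mixed-gender human.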

[12] = molecular target: mouse TRPA1 (Mus musculus, UniProt Q8BLA8); assay: CHO cell line FLIPR Ca2+ assay, CA-evoked; assay type: cell-based
In short: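 Mouse TRPA1-expressing CHO cells, fluorescent Ca2+ dye loaded, were exposed 10 min to a test compound concentration series and then challenged with cinnamaldehyde. Peak fluorescence responses were used to derive concentration-dependent inhibition.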

[13] = molecular target: human TRPV1 (Homo sapiens, UniProt Q8NER1); assay: Ca2+ responses evoked by 30 nM capsaicin; assay type: cell-based
[14] = Phase 1 SAD study, plasma PK; assay type: in vivo, human; details: healthy volunteers, dose increased from 75 mg to 600 mg
In short: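 Healthy volunteers in single-ascending-dose cohorts, randomised 6 test compound : 2 placebo, dosed fasted at 25, 75, 200 or 600 mg. Blood sampled before dose and at multiple time points after dose. Plasma concentrations measured by validated analytical methods.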

[15] = test system: healthy volunteers; assay: Phase 1 SAD study, AITC skin challenge; assay type: in vivo, human
In short: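 Randomised, double-blind, single ascending oral dose study in fasted healthy volunteers: six active and two placebo per cohort, at 25, 75, 200 or 600 mg (tablets). AITC skin challenge was at 3 h (25 mg), 8 h (75 mg) or 6 h (200/600 mg) post-dose. DBF was recorded by LSCI from 2 min before to 21 min after AITC. Pain and itch were rated 0–10 at 2–20 min. DBF AUC0–10 min and maximal scores were compared with pooled placebo (Dunnett's); plasma concentrations were measured by validated bioanalysis.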

[16] = molecular target: T1, human TRPC6 (Homo sapiens, UniProt Q9Y210); assay: membrane potential assay using 75 μM carbochol; assay type: cell-based
T1 sequence (Q9Y210 1-931): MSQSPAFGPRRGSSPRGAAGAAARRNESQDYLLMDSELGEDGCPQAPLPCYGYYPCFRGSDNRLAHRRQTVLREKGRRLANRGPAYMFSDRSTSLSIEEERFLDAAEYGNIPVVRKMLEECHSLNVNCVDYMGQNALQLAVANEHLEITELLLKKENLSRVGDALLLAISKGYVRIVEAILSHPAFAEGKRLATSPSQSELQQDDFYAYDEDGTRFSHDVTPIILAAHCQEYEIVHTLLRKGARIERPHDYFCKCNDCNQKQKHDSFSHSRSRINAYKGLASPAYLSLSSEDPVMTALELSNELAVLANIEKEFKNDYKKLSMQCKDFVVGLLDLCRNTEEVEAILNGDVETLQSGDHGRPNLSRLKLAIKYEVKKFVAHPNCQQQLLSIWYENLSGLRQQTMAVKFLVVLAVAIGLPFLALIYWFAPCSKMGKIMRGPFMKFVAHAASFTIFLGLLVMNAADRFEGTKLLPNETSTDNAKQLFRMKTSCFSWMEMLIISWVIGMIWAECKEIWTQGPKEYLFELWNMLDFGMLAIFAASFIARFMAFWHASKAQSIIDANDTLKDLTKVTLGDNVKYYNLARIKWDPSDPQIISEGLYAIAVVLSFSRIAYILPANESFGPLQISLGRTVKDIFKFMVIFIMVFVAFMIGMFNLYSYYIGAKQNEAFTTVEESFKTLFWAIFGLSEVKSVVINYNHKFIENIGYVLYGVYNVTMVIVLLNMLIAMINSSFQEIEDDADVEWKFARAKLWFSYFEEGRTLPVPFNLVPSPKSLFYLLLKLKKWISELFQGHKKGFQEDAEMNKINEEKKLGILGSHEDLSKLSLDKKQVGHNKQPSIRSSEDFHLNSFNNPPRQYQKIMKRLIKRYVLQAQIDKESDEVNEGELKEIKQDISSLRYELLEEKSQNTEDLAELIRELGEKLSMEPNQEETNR

[17] = test system: healthy volunteers; assay: Phase 1 SAD study, safety and tolerability; assay type: in vivo, human; details: single oral dose 25-600 mg
In short: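 Healthy volunteers received a single oral dose, fasted, randomised 6 active:2 placebo per cohort at 25, 75, 200 or 600 mg. Safety and tolerability was the primary outcome. Escalation targeted about two- to threefold exposure increases, decided after review of safety and PK data up to 72 h post-dose.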

[18] = test system: rats; assay: AITC-induced nocifensive behavior in rats; assay type: in vivo, rat
In short: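 Rats pretreated with test compound at the indicated doses, then given intraplantar AITC. Nocifensive behaviour scored as flinching plus hind paw–directed licking and biting. Data reported as mean ± SEM.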

[19] = IV/PO PK, summary across preclinical species; assay type: in vivo
[20] = molecular target: dog TRPA1 (Canis lupus familiaris, UniProt A0A8I3Q1Q7); assay: CHO cell line FLIPR Ca2+ assay, CA-evoked; assay type: cell-based
[21] = MDCK permeability; assay type: in vitro ADME, canine; details: dog
In short: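 MDCK cells were seeded at 2.5 × 10^5 cells/ml and grown 4 d at 37°C, 5% CO2. Medium was DMEM/Earle's balanced salt solution with 10% FBS, renewed on day 2 and the day before the assay.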

[22] = molecular target: human TRPM8 (Homo sapiens, UniProt Q7Z2W7); assay: Ca2+ responses evoked by 50 μM menthol; assay type: cell-based
Sequence of human TRPM8 (Q7Z2W7 whole entry): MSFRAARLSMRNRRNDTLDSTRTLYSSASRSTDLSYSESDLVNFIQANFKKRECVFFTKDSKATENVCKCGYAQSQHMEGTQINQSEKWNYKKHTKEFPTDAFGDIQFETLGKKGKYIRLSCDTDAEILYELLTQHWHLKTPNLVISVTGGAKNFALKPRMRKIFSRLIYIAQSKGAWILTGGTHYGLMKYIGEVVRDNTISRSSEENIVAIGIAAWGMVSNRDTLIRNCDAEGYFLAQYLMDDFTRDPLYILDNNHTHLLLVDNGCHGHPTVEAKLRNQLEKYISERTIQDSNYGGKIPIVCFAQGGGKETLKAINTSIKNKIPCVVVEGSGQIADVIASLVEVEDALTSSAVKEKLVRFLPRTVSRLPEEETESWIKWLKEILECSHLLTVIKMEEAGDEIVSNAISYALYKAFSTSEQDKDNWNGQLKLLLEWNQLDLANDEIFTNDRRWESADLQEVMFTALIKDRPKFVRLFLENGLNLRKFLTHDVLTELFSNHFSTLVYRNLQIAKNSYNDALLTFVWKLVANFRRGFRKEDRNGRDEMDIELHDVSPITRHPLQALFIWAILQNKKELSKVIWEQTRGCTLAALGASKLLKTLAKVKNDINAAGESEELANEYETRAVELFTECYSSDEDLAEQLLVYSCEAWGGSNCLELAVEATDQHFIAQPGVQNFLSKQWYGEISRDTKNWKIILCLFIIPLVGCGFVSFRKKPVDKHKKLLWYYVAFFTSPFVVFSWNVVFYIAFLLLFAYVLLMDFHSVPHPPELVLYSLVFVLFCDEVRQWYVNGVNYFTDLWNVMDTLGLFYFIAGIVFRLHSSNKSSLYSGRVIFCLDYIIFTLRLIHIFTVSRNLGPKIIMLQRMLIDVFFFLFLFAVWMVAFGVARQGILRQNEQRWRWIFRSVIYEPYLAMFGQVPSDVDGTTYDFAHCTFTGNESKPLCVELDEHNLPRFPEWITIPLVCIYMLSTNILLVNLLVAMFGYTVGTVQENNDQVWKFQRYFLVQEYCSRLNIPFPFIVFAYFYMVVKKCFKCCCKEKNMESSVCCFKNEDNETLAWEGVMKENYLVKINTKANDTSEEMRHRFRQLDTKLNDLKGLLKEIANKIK

Sequence of guinea pig TRPA1 (H0VJD1 1-991): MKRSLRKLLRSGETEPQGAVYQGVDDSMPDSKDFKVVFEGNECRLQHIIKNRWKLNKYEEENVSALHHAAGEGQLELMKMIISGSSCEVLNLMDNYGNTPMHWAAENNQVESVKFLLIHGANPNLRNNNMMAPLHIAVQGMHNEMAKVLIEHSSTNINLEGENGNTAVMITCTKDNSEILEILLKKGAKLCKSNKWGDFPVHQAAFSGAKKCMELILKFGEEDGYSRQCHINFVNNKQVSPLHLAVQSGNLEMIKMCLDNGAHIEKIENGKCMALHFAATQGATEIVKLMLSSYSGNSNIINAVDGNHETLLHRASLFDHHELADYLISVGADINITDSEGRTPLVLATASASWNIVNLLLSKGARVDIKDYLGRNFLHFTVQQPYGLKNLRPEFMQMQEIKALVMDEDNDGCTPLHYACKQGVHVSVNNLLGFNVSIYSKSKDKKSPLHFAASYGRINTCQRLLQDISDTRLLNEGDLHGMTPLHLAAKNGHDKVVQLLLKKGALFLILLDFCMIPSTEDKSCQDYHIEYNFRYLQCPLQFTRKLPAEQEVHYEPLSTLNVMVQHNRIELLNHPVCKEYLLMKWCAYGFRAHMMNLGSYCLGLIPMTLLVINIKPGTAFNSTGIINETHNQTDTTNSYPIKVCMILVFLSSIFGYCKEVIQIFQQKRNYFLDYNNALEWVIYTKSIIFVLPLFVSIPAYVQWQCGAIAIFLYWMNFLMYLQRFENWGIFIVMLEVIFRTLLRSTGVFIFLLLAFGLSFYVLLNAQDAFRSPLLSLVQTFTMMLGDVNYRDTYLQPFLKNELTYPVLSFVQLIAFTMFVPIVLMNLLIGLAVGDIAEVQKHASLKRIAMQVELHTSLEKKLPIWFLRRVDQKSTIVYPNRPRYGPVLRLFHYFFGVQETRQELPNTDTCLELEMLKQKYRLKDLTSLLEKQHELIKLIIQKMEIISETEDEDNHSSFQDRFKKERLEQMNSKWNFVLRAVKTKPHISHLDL
Sequence of cynomolgus (cyno) monkey TRPA1 (A0A2K5VSJ1 26-1144): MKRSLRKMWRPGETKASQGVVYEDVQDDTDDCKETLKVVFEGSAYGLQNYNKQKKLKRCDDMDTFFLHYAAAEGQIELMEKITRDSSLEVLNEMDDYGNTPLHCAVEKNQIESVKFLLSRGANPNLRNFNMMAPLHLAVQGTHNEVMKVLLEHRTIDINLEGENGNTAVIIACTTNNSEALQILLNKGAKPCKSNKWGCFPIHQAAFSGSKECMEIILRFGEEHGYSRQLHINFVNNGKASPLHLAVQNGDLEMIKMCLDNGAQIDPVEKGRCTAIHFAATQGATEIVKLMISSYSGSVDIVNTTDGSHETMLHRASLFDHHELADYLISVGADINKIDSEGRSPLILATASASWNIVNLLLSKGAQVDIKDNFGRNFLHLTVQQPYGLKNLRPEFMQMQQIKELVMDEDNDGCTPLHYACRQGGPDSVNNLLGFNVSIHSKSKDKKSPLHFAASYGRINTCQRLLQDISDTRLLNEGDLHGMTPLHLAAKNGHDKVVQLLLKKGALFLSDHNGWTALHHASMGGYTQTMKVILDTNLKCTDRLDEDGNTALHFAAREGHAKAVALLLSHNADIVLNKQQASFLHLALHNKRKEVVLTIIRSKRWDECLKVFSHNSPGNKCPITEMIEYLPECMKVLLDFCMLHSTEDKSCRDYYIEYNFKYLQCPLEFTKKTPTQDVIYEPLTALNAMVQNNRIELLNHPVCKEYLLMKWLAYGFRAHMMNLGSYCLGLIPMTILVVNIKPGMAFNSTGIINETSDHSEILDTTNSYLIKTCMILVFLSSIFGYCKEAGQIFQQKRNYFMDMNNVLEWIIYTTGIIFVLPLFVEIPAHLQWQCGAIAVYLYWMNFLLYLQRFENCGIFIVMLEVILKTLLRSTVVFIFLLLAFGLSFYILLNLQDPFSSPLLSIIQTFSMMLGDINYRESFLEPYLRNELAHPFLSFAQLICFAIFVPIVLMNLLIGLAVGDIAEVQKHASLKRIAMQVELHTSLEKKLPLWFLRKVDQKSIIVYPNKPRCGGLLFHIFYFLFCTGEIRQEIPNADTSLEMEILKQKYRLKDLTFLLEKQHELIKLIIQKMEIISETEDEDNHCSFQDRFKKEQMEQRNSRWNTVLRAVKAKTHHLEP
Sequence of human TRPV1 (Q8NER1 whole entry): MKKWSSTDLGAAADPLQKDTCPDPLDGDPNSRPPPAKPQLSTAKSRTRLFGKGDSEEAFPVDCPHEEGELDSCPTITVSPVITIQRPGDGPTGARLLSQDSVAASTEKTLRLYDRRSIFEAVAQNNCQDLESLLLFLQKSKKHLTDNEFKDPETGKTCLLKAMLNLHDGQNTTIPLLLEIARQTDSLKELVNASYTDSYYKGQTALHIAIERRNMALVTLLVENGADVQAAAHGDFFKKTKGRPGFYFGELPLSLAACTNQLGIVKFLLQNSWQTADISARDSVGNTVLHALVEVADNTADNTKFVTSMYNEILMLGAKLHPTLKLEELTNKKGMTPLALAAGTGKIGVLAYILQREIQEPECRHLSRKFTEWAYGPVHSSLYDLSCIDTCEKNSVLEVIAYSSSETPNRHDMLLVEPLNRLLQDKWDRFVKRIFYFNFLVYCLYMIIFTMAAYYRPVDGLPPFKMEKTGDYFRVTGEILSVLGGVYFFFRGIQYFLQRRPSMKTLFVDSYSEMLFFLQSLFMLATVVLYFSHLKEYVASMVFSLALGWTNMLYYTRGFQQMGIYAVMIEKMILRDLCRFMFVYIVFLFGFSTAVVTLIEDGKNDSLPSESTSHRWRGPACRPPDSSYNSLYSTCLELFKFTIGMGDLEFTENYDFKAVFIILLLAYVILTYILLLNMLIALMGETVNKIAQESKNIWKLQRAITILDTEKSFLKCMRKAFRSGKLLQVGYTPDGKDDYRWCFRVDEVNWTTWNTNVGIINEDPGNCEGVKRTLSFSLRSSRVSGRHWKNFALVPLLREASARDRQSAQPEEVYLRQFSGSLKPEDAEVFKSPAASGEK

## CCC(=N\O)/C(C)=C/c1ccc(F)cc1 [A-967079, reference compound]
[1]; HASMC contraction assay (Fig. 2 C)
  times less potent than GDC-0334: ~500 times

## C[C@H]1[C@H](F)C[C@@H](C(=O)NCc2cc(-c3cnc(C(F)(F)F)nc3)ncc2C(F)(F)F)N1S(=O)(=O)c1ccc(F)cc1 [GDC-0334, (2S,4R,5S)-4-fluoro-1-(4-fluorophenylsulfonyl)-5-methyl-N-((5-(trifluoromethyl)-2-(2-(trifluoromethyl)pyrimidin-5-yl)pyridin-4-yl)methyl)pyrrolidine-2-carboxamide]
[2]
  effect on AITC-induced calcium flux: inhibited calcium flux
[3]
  BALF infiltrates to the airways: significantly reduced BALF infiltrates
[4]
  pIC50: 7.95
[5]
  Evans blue perfusion (AITC-induced vascular leakage): Dose-dependent reductions
[6]
  AITC-induced DBF: dose-dependent reduction
[7]
  effect on AITC-induced calcium flux: inhibited calcium flux
[8]
  pIC50: 8.44
[9]
  substance P (SP) in BALF after OVA challenge: significantly blunted an increase
[10]
  AITC-induced DBF: Dose-dependent decreases in the DBF rise-times and maximal levels
[11]
  metabolite stability in cross-species hepatocytes: moderate to high
[1]; Homo sapiens, HASMC, read-out: HASMC contraction IC50
  pIC50: 8.74
[12]
  pIC50: 8.57
[13]
  pIC50: < 5.00
[14]
  exposures (Cmax, AUC0–24h, AUC0–72h) vs dose: Approximately dose-proportional increases
[15]; healthy volunteers dosed with 600 mg
  AITC-induced pain and itch: near-complete inhibition
[15]; healthy volunteers, 25-600 mg vs placebo, verbal rating 0–10
  AITC-induced pain and itch: dose dependently reduced
[15]; healthy volunteers, AITC challenge 3–8 h after oral dosing
  DBF response to the AITC skin challenge: strong PD effect
[15]; healthy volunteers, free plasma
  free plasma concentration with near-complete inhibition of AITC-induced DBF: > 4.92 nM
[15]; healthy volunteers, total plasma
  plasma concentration with near-complete inhibition of AITC-induced DBF: > 250 ng/mL
[16]
  pIC50: < 5.00
[17]
  TEAEs thought to be related to treatment: one case of mild headache
  serious TEAEs: no serious treatment-emergent AEs
  tolerability: well tolerated with only mild or moderate adverse events
[18]; 3-mg/kg dose
  AITC-induced nocifensive behavior: suppression comparable to that of Trpa1^−/− rats
[18]; pretreatment, indicated doses
  AITC-induced nocifensive behavior: reduced AITC-induced nocifensive behavior in a dose-dependent manner
[19]
  clearances: low to moderate
[20]
  pIC50: 6.99
[21]
  Papp A→B at 180 min, 10 µM: 18.9 ×10⁻⁶ cm/s
[22]
  pIC50: < 5.00
